Test results published in ChEMBL document CHEMBL1132348, “Structure-based identification of small molecule antiviral compounds targeted to the gp41 core structure of the human immunodeficiency virus type 1” (J Med Chem, 1999).
In brackets after ≈: the same amount, converted by molar mass.

What was measured:
[1] = Inhibitory activity against HIV-I mediated cytopathic effect in MT-2 cells; type: functional, cell-based; details: Human immunodeficiency virus 1, MT2
In short: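 1×10^4 MT-2 cells infected with diluted HIV-1 IIIB in RPMI 1640 with 10% FBS, graded compound concentrations; medium changed during culture. On day 6 post-infection, XTT (1 mg/mL) added, formazan read at 450 nm after 4 h; percent CPE inhibition and IC50 calculated.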

[2] = Inhibitory activity against NC-1 binding to N-36/C-34 peptide complex; type: functional
In short: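 Sandwich ELISA: N-36 (2 μM) preincubated with graded compound 30 min at 37 °C, then C-34 (2 μM) added for 30 min at 37 °C. Mixture captured on wells coated with rabbit anti-N36(L6)C34 IgG (10 μg/mL), detected with mAb NC-1, biotin anti-mouse IgG, streptavidin-HRP and TMB; A450 read; IC50 via Calcusyn.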

[3] = test system: Human immunodeficiency virus 1; assay: Selectivity index was determined by CC50/IC50 for Cytopathic effect.; type: functional
In short: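 Ratio of CC50 (XTT viability in uninfected MT-2 cells) to IC50 from HIV-1 IIIB CPE protection in MT-2 cells (XTT read-out, day 6).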

[4] = Inhibitory activity against HIV-I mediated H9 cells fusion.; type: functional, cell-based, Human immunodeficiency virus 1
In short: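 Dye transfer fusion assay: BCECF-AM-labeled H9/HIV-1 IIIB cells co-cultured with MT-2 cells (1:10) for 2 h at 37 °C with or without compound. Fused and unfused labeled cells counted by fluorescence microscopy; percent inhibition and IC50 derived.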

[5] = test system: MT-2 cells (Homo sapiens); assay: In vitro for the cytotoxicity in MT-2 cells.

| Compound | IC50 [1] [µg/mL] | IC50 [2] [µg/mL] | IC50 [4] [µg/mL] | Selectivity index [3] | CC50 [5] [µg/mL] |
| --- | --- | --- | --- | --- | --- |
| COc1ccc(S(=O)(=O)O)cc1/N=N/c1c(S(=O)(=O)O)cc2cc(Nc3nc(Nc4ccccc4)nc(Nc4cc(C)c(/N=N/c5cc(S(=O)(=O)O)cc6cc(S(=O)(=O)O)cc(O)c56)cc4OC)n3)ccc2c1O | 8.29 (≈ 7.61 µM) | 0.73 (≈ 0.67 µM) | 4.95 (≈ 4.55 µM) | 35.2 | 292 (≈ 268 µM) |
| CC(Nc1ccccc1Cl)c1nc2ccccc2c(=O)n1Cc1ccccc1 (stereo not given) | > 100 | > 100 | > 100 | < 1 | 86.8 (≈ 223 µM) |
| COC(=O)c1cc(C(=O)OC)cc(N(C(=O)Nc2ccc(Cl)c(Cl)c2)C(C)c2nc3ccccc3c(=O)n2Cc2ccccc2)c1 (stereo not given) | > 100 | > 100 | > 100 | < 1 | 20.9 (≈ 31.8 µM) |
| O=C(Nc1cc([N+](=O)[O-])ccc1-c1ccc([N+](=O)[O-])cc1)c1ccc([N+](=O)[O-])cc1Cl | > 100 | > 100 | > 100 | < 1 | 47.2 (≈ 107 µM) |
| C=C[C@H]1CN2CC[C@H]1C[C@@H]2[C@@H](OC(=O)c1ccc(OC)cc1)c1ccnc2ccccc12 | > 100 | > 100 | > 100 | < 1 | 74.1 (≈ 173 µM) |
| O=C(Nc1ccc(Cl)c(Cl)c1)O/N=C(/c1ccccc1)c1ccc(-c2ccccc2)cc1 | > 100 | > 100 | > 100 | < 1 | 74.7 (≈ 162 µM) |
| O=P(CCP(c1ccccc1)c1ccccc1)(c1ccccc1)c1ccccc1 | > 100 | > 100 | 52.27 (≈ 126 µM) | < 1 | 28.9 (≈ 69.7 µM) |
| CC[C@H]1CN2CC[C@H]1C[C@@H]2[C@@H](OC(=O)c1ccccc1Cl)c1ccnc2ccc(OC)cc12 | > 100 | > 100 | 59.78 (≈ 129 µM) | < 1 | 41.3 (≈ 88.9 µM) |
| CC(c1nc2ccc(Cl)cc2c(=O)n1Cc1ccccc1)N(C(=O)c1ccc([N+](=O)[O-])cc1)c1ccc(F)cc1 (stereo not given) | > 100 | > 100 | > 100 | < 1 | 30.2 (≈ 54.2 µM) |

Further lines, with some results ahead:

| IC50 [1] [µg/mL] | IC50 [2] [µg/mL] | IC50 [4] [µg/mL] | Compound | Selectivity index [3] | CC50 [5] [µg/mL] |
| --- | --- | --- | --- | --- | --- |
| > 100 | > 100 | > 100 | Cc1ccc(C(=O)Nc2cccc(C(=O)N/N=C/c3ccc(Br)cc3)c2)cc1 | < 1 | 24.9 (≈ 57.1 µM) |
| > 100 | > 100 | > 100 | Cc1ccc(N(C(=O)Nc2ccccc2)C(C)c2nc(O)c3ccccc3n2)c(C)c1 (stereo not given) | < 1 | 40.8 (≈ 98.8 µM) |
| > 100 | > 100 | > 100 | COc1ccc2c(c1)CCCC2=NOC(=O)Nc1ccccc1-c1ccccc1 | < 1 | 46.8 (≈ 121 µM) |
| 30.8 (≈ 41.8 µM) | 3.18 (≈ 4.32 µM) | 21.85 (≈ 29.7 µM) | Cc1ccc(/N=N/c2c(S(=O)(=O)O)cc3cc(S(=O)(=O)O)cc(Nc4nc(Cl)nc(N(C)c5ccccc5)n4)c3c2O)c(S(=O)(=O)O)c1 | 9.43 | 290 (≈ 394 µM) |
| > 100 | > 100 | > 100 | Cc1ccc(N(C(=O)Nc2ccc(Cl)c(Cl)c2)C(C)c2nc(O)c3ccccc3n2)c(C)c1 (stereo not given) | < 1 | 39.2 (≈ 81.5 µM) |
| > 100 | > 100 | > 100 | Cc1ccc(N(C(=O)Nc2cccc(Cl)c2)C(C)c2nc(O)c3ccccc3n2)c(C)c1 (stereo not given) | < 1 | 54 (≈ 121 µM) |
| > 100 | > 100 | > 100 | C/C(=N/OC(=O)NS(=O)(=O)c1ccc(C)cc1)c1cc2ccccc2oc1=O | < 1 | 286 (≈ 714 µM) |
